The results in this text go back to ChEMBL document CHEMBL1154315, “Discovery of 3-(2-cyano-4-pyridyl)-5-(4-pyridyl)-1,2,4-triazole, FYX-051 - a xanthine oxidoreductase inhibitor for the treatment of hyperuricemia [corrected]” (Bioorg Med Chem Lett, 2009).

Series [1] has as its target T1, Xanthine dehydrogenase/oxidase (Bos taurus, UniProt P80457). Briefly: Inhibition of bovine milk XOR-mediated uric acid formation after 15 mins by spectrophotometer.
For series [2], the system named is Rattus norvegicus. Briefly: Reduction of uric acid level in rat serum at 0.3 mg/kg, po after 6 hrs by phosphotungstic acid method. It counts as functional. Also on record: scale not given: the % may be the effect or the level left. Summed up:
(§1)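 Rats were dosed orally. Blood was drawn from the orbital sinus 2 or 6 h later, clotted 1 h at room temperature and centrifuged. Serum uric acid was measured by the phosphotungstic acid method. Values are mean ± SD of at least three rats.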

Series [3] relates to Rattus norvegicus. Briefly: Reduction of uric acid level in rat serum at 0.3 mg/kg, po after 2 hrs by phosphotungstic acid method. Format: functional. Also on record: scale not given: the % may be the effect or the level left. In outline:
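Test compound dosed orally to rats; blood drawn from orbital sinus 2 or 6 h post-dose, clotted 1 h at room temperature, centrifuged. Serum uric acid measured by phosphotungstic acid method. Mean ± SD of at least three rats.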

The target in another series is CYP3A4 (Homo sapiens, UniProt P08684). Briefly: Inhibition of CYP3A4 in human liver microsomes assessed as inhibition of testosterone hydroxylation at 10 uM by HPLC analysis. To be noted: probe testosterone (hydroxylation). Format: ADME, Microsome. On the set-up: dose 10 uM. Background: Liver microsomes are a subcellular fraction often used to study metabolism.
Series [4] concerns the target T1, Xanthine dehydrogenase/oxidase. Briefly: Inhibition of bovine milk XOR-mediated uric acid formation at 10 uM after 15 mins by spectrophotometer. To be noted: cattle, 0.25 h.
A short description of series [5]: Cmax in rat at 3 mg/kg, po by LC-MS method. Format: ADME, organism-based. Also on record: dose 3 mg/kg, route oral. To be noted: in vivo. In outline: (§2)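 After oral dosing to rats, jugular vein blood was collected at predetermined times and centrifuged to plasma. Plasma was mixed with acetonitrile containing an internal standard and centrifuged, and the supernatant was analysed by LC–MS.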

Series [6] is described as follows: Cmax in rat at 1 mg/kg, po by LC-MS method. The conditions noted are these: in vivo. On the set-up: dose 1 mg/kg, route oral. It counts as ADME, organism-based. In outline: as §2
Series [7] relates to Rattus norvegicus. Briefly: Reduction of uric acid level in rat serum at 1 mg/kg, po after 6 hrs by phosphotungstic acid method. It counts as functional. On the set-up: scale not given: the % may be the effect or the level left. Summed up:
as §1

Series [8] can be described thus: Half life in rat at 3 mg/kg, po by LC-MS method. Format: ADME, organism-based. On the set-up: dose 3 mg/kg, route oral. To be noted: in vivo.
Series [9] can be described thus: Bioavailability in rat at 3 mg/kg. Format: ADME, organism-based. The conditions noted are these: in vivo.
For series [10], the system named is Rattus norvegicus. Briefly: Reduction of uric acid level in rat serum at 3 mg/kg, po after 6 hrs by phosphotungstic acid method. It counts as functional. Also on record: scale not given: the % may be the effect or the level left. In outline:
as §1

CYP3A4, sequence (P08684 whole entry): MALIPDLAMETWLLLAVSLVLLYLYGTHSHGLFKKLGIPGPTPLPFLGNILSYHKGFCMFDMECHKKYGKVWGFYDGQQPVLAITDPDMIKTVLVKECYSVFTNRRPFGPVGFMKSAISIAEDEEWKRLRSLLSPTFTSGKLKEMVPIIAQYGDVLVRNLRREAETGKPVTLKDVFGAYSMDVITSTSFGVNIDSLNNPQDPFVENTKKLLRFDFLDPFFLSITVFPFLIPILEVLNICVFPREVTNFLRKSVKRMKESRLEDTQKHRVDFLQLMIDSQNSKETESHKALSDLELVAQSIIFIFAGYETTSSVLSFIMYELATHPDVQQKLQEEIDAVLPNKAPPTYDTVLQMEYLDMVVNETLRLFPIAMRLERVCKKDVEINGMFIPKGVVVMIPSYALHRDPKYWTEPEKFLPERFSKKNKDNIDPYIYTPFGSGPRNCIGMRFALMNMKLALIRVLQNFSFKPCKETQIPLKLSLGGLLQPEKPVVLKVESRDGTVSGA
T1 sequence (P80457 whole entry): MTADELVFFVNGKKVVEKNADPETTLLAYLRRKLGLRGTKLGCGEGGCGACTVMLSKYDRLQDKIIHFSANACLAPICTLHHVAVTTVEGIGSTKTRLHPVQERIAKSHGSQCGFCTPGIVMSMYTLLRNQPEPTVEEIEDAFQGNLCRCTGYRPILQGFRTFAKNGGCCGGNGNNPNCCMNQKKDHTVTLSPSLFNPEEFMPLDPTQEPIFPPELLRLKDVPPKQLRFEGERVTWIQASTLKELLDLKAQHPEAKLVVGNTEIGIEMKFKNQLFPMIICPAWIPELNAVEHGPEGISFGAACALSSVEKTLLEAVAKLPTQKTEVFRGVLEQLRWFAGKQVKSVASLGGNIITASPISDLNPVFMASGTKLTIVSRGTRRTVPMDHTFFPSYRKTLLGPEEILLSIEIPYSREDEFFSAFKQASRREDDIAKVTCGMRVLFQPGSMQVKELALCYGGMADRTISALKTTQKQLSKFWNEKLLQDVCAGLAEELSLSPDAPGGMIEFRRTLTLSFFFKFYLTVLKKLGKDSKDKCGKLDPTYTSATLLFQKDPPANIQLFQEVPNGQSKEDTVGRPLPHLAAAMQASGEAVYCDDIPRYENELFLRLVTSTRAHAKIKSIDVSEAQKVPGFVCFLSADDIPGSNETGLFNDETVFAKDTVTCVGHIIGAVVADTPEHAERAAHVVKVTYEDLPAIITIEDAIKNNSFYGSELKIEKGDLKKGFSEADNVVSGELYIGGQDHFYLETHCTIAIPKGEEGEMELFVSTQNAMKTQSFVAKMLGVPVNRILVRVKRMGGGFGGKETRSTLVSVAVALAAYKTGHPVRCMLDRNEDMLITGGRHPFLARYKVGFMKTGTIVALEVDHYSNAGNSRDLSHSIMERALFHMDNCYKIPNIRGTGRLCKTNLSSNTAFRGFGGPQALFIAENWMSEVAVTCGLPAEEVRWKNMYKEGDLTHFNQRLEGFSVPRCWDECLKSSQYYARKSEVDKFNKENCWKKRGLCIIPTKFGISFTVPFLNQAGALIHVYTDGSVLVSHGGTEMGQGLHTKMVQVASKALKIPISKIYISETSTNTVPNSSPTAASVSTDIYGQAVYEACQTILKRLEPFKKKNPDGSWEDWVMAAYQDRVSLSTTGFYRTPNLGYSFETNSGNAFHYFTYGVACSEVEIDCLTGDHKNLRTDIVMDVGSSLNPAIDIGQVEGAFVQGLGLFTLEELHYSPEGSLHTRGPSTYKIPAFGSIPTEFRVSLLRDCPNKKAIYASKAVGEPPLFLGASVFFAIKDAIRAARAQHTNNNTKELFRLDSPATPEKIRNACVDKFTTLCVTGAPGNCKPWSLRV

The term IC50 denotes the concentration that inhibits the measured activity by half. Take `Cc1cc(-c2n[nH]c(-c3ccnc(-c4ccccc4)c3)n2)ccn1`: the half-maximal inhibitory concentration (IC50) in series [1] was found to be 59 nM. For the same compound, in the series with Rattus norvegicus [2], the Activity turned out to be 8%.

As for `COc1ccc(-c2n[nH]c(-c3ccncc3)n2)cc1[N+](=O)[O-]`, in series [1], the IC50 was 3.3 nM. Moreover, in the series on Rattus norvegicus [2], the Activity stood at 19.6%.

In series [1], `O=[N+]([O-])c1cc(-c2n[nH]c(-c3ccncc3)n2)ccc1Cl` gave an IC50 of 4.7 nM. In addition, the Activity in the series with Rattus norvegicus [2] was found to be 0.9%.

Consider `Oc1ncnc2[nH]ncc12` [ALLOPURINOL], for which the Activity in the series with Rattus norvegicus [2] is -3.3%; in the series with Rattus norvegicus [3] it was 35.9%.

As usually defined, the inhibition is the percentage by which the read-out fell short of the control. `c1ccc(-c2n[nH]c(-c3ccncc3)n2)nc1`: the figures for the inhibition at 10 µM (on CYP3A4; in series [4]) were 20.3% and 31%, respectively.

`CC(C)CSc1cc(-c2nc(-c3ccnc(C#N)c3)n[nH]2)ccn1`: the Activity in the series on Rattus norvegicus [2] is reported as -1.4%.

As to `Cc1cc(-c2nc(-c3ccc(OCC(C)C)c([N+](=O)[O-])c3)n[nH]2)ccn1`, the midpoint of inhibition in series [1], the IC50, lay at 10 nM. Besides, the Activity in the series with Rattus norvegicus [2] is 39.1%.

As to `Cc1cc(-c2n[nH]c(-c3ccnc(SCC(C)C)c3)n2)ccn1`, in series [1], the IC50 is 46 nM. For the same compound, the Activity in the series with Rattus norvegicus [2] is 4.5%.

For `CC(C)COc1cc(-c2nc(-c3ccnc(C#N)c3)n[nH]2)ccn1`, the Activity with Rattus norvegicus [2] was determined as 1.9%.

For the compound `COc1ccc(-c2n[nH]c(-c3ccnc(C)c3)n2)cc1[N+](=O)[O-]`, the IC50 in series [1] was 17 nM. The Activity in the series with Rattus norvegicus [2] was found to be 19.3%.

Usually Cmax stands for the peak of the concentration-time curve. Consider `Cc1cc(-c2n[nH]c(-c3ccnc(C#N)c3)n2)ccn1`, for which the concentration for half-maximal inhibition (IC50) in [1] was determined as 59 nM. The Activity in the series on Rattus norvegicus [2] turned out to be 41.1%. In addition, the inhibition at 10 µM on CYP3A4 stood at 4.7%. In addition, the Cmax in [5] stood at 3970 ng/mL.

Compound `Cc1cc(-c2nc(-c3ccncc3)n[nH]2)ccn1` had an IC50 in [1] of 28 nM. Also, the Activity in the series on Rattus norvegicus [2] is -0.4%. In addition, on CYP3A4, the inhibition at 10 µM came out at 24.7%. In series [6], this compound showed a Cmax of 1240 ng/mL.

Compound `Cc1cc(-c2n[nH]c(-c3ccnc(Cl)c3)n2)ccn1` returned an IC50 in series [1] of 89 nM. The Activity in the series with Rattus norvegicus [2] is recorded as 32.9%. In [5], this compound registered a Cmax of 4070 ng/mL.

Regarding `c1cncc(-c2n[nH]c(-c3ccncc3)n2)c1`, in series [1], it took 130 nM to reach half-maximal inhibition (IC50). The inhibition at 10 µM at CYP3A4 was determined as 10.4%. Besides, the Activity with Rattus norvegicus [7] (dose 1 mg/kg) is listed as -7.7%.

Consider `N#Cc1ccc(-c2n[nH]c(-c3ccncc3)n2)cn1`, for which, in [1], the half-maximal inhibitory concentration (IC50) stood at 38 nM. Also, in the series with Rattus norvegicus [7] (dose 0.3 mg/kg, in the assay text read “at 0.3 mg/kg” for “at 1 mg/kg”), the Activity is given as -4%.

In turn, `Cc1cc(-c2n[nH]c(-c3ccnc(C)c3)n2)ccn1` gave an IC50 in series [1] of 310 nM. Also, the Activity in the series with Rattus norvegicus [2] is 26.1%. Moreover, the inhibition at 10 µM at CYP3A4 was 15.3%.

In turn, `N#Cc1cc(-c2n[nH]c(-c3ccnc(Cl)c3)n2)ccn1` had an IC50 in series [1] of 39 nM. Besides, the Activity in the series on Rattus norvegicus [2] worked out at 33.6%. The inhibition at 10 µM on CYP3A4 is 3.6%. Further, in [5], the highest concentration (Cmax) worked out at 5340 ng/mL.

Compound `c1ccc(-c2cc(-c3n[nH]c(-c4ccncc4)n3)ccn2)cc1` displayed an IC50 in [1] of 6.8 nM. Besides, the Activity in the series with Rattus norvegicus [2] is -0.4%.

In the case of `CC(C)COc1ccc(-c2n[nH]c(-c3ccncc3)n2)cc1C#N`, in series [1], the IC50 was 4.9 nM. Further, the Activity with Rattus norvegicus [2] is on record as 36.3%.

One may read the half-life as the time needed for the level to fall by half in the phase considered. One may read the bioavailability as the share of a dose that reaches the circulation, judged against a reference dose that is usually intravenous. Regarding `N#Cc1cc(-c2n[nH]c(-c3ccncc3)n2)ccn1` [TOPIROXOSTAT], 5.3 nM corresponded to half-maximal inhibition in series [1] (IC50). Besides, the Activity in the series on Rattus norvegicus [2] was found to be 51.1%; in the series with Rattus norvegicus [3], 59.9%. Further, at CYP3A4, the inhibition at 10 µM amounted to 18.6%. Besides, the half-life in series [8] was 19.7 h. The bioavailability in [9] was found to be 69.6%.

In series [1], `CC(C)COc1ccc(-c2n[nH]c(-c3ccnc(C#N)c3)n2)cn1` registered an IC50 of 590 nM. Further, in the series on Rattus norvegicus [10], the Activity is on record as -6.1%.

In turn, `c1cc(-c2n[nH]c(-c3ccncc3)n2)ccn1` gave a 50% inhibitory concentration (IC50) in series [1] of 170 nM. Further, the inhibition at 10 µM at CYP3A4 was found to be 18.5%. Moreover, the Activity with Rattus norvegicus [7] (dose 1 mg/kg) is recorded as -6.8%.

Take `N#Cc1cc(-c2n[nH]c(-c3ccnc(-c4ccccc4)c3)n2)ccn1`: in the series with Rattus norvegicus [2], the Activity was determined as 4.2%.

With `Fc1cc(-c2n[nH]c(-c3ccncc3)n2)ccn1`, the midpoint of inhibition in [1], the IC50, lay at 48 nM. The Activity in the series on Rattus norvegicus [2] is recorded as -0.2%. Besides, the inhibition at 10 µM at CYP3A4 is 40.2%.

In turn, `Brc1cc(-c2n[nH]c(-c3ccncc3)n2)ccn1` gave an IC50 in [1] of 9.9 nM. In addition, the Activity in the series with Rattus norvegicus [2] was -6.2%.

With `CSc1cc(-c2nc(-c3ccnc(C)c3)n[nH]2)ccn1`, half-maximal inhibition in series [1] (IC50) was put at 170 nM. For the same compound, the Activity with Rattus norvegicus [2] is on record as 19.2%.

The compound `CC(C)COc1ccc(-c2n[nH]c(-c3ccncc3)n2)cc1[N+](=O)[O-]` came in with an IC50 in series [1] of 3.7 nM. Besides, the Activity in the series with Rattus norvegicus [2] worked out at 33.7%.

For the compound `Clc1cc(-c2n[nH]c(-c3ccncc3)n2)ccn1`, in series [1], the IC50 came to 7.9 nM. On CYP3A4, the inhibition at 10 µM was 54.1%. In series [5], this compound registered a Cmax of 4360 ng/mL. For the same compound, the Activity in the series on Rattus norvegicus [7] (dose 1 mg/kg) came to 26.5%.

Consider `CSc1cc(-c2nc(-c3ccnc(C#N)c3)n[nH]2)ccn1`, for which the Activity in the series with Rattus norvegicus [2] was -3.7%.

Compound `N#Cc1cc(-c2n[nH]c(-c3ccnc(C#N)c3)n2)ccn1` had an IC50 in series [1] of 18 nM. Moreover, the Activity in the series on Rattus norvegicus [2] is given as 32%.

For `Cc1cc(-c2nc(-c3ccc(OCC(C)C)nc3)n[nH]2)ccn1`, half-maximal inhibition in [1] (IC50) was put at 170 nM. The Activity with Rattus norvegicus [2] amounted to 13%.

On to `COCCOCCOc1ccc(-c2nc(-c3ccnc(C)c3)n[nH]2)cc1C#N`, for which the IC50 in series [1] was found to be 31 nM. For the same compound, the Activity in the series on Rattus norvegicus [2] was found to be 52%.

`Cc1cc(-c2nc(-c3ccc(Cl)c([N+](=O)[O-])c3)n[nH]2)ccn1` displayed an IC50 in series [1] of 30 nM. For the same compound, the Activity in the series on Rattus norvegicus [2] is 19.8%.

As to `Cc1cc(-c2n[nH]c(-c3ccnc(OCC(C)C)c3)n2)ccn1`, the midpoint of inhibition in [1], the IC50, lay at 63 nM. Besides, the Activity in the series on Rattus norvegicus [2] was 2.3%. Besides, the Cmax in series [5] amounted to 1440 ng/mL.

For the compound `Cc1cc(-c2nc(-c3ccc(OCC(C)C)c(C#N)c3)n[nH]2)ccn1`, the IC50 in [1] is 17 nM. The Activity in the series with Rattus norvegicus [2] came out at 46%.

On to `CC(C)COc1ccc(-c2n[nH]c(-c3ccncc3)n2)cn1`, for which the IC50 in [1] was found to be 24 nM. The Activity in the series with Rattus norvegicus [2] and in the series with Rattus norvegicus [10] was 13.4% in each case.
